This is an account of results in ChEMBL document CHEMBL5316305, “An Empirical Quantitative Structure-Activity Relationship Equation Assists the Discovery of High-Affinity Phosphodiesterase 4D Inhibitors as Leads to PET Radioligands” (J Med Chem, 2023).

Structures are written as SMILES.

The target in assay [1] is T1, 3',5'-cyclic-AMP phosphodiesterase 4B (Homo sapiens, UniProt Q07343, S133D). Kind of assay: Inhibition of human PDE4B1 S133D mutant by coupled enzyme based fluorescence analysis. The procedure, abridged: (§1)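 Mutationally activated dimeric enzymes: PDE4D7-S129D (PDE4D*) and PDE4B1-S133D (PDE4B*). A real-time coupled enzyme assay measured inhibition instead of a fluorescein-labeled cAMP substrate, because the label prevents UCR2 closure. PDE4B* was used to assess subtype selectivity. The method otherwise followed earlier work.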
T1 sequence (Q07343 whole entry S133D): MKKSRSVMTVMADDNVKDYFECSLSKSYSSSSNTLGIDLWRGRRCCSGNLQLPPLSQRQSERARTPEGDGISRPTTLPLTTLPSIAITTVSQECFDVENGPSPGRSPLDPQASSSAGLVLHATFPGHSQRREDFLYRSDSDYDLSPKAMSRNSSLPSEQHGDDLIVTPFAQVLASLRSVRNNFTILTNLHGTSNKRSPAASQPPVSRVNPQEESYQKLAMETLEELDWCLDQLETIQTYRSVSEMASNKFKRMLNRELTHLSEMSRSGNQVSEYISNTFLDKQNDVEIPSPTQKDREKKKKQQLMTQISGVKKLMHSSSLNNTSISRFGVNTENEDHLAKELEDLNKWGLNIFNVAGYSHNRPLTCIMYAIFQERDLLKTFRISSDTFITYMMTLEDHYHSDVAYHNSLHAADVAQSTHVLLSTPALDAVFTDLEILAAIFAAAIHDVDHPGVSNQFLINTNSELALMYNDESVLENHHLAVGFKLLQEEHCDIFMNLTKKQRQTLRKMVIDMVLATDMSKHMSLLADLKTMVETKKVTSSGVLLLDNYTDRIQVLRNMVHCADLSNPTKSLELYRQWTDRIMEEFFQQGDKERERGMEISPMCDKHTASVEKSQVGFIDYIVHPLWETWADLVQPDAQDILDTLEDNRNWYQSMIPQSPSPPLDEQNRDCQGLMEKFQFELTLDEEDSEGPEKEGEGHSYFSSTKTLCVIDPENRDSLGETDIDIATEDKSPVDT

The next assay is filed under the species Homo sapiens. Kind of assay: Selectivity index, ratio of IC50 for human PDE4B1 S133D mutant to IC50 for human PDE4D7 S129D mutant.
Assay [2] can be described thus: Inhibition of human PDE4D7 S129D mutant by coupled enzyme based fluorescence analysis.
Assay [3] concerns the target T1, 3',5'-cyclic-AMP phosphodiesterase 4B. Kind of assay: Inhibition of PDE4B1 S133D mutant (unknown origin) preincubated for 5 to 10 mins followed by substrate addition and measured for 10 mins by coupled enzyme based fluorescence analysis. The essentials:
as §1

Assay [4] is described as follows: Selectivity index, ratio of IC50 for PDE4B1 S133D mutant (unknown origin) to IC50 for PDE4D7 S129D mutant (unknown origin). The essentials: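 B/D ratio is the IC50 against PDE4B1-S133D (PDE4B*) divided by the IC50 against PDE4D7-S129D (PDE4D*). Both IC50s come from the real-time coupled enzyme assay on the mutationally activated dimeric enzymes.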
Assay [5] in a line: Inhibition of PDE4D7 S129D mutant (unknown origin) preincubated for 5 to 10 mins followed by substrate addition and measured for 10 mins by coupled enzyme based fluorescence analysis. More on the design: species or system Homo sapiens. The essentials: as §1

By IC50 is commonly meant the point on the concentration scale where inhibition reaches its midpoint. Turning to `COc1ccc(Cc2cn[nH]c2)nc1-c1cccc([N+](=O)[O-])c1`, the 50% inhibitory concentration (IC50) in assay [1] is 280 nM.
On to `COc1ccc(Cc2ccncc2)nc1-c1cccc(Cl)c1`, for which the IC50 in assay [1] was 720 nM.
`COc1ccc(Cc2ccncc2)nc1-c1cccc([N+](=O)[O-])c1` yielded a half-inhibitory concentration (IC50) in assay [1] of 1120 nM. This IC50 lies about 1.6-fold higher than the previous one.
In the case of `COc1ccc(Cc2cnn(C)c2)nc1-c1cccc(Cl)c1`, the Ratio IC50 in the assay filed under Homo sapiens was determined as 1670. Moreover, the values for the concentration for half-maximal inhibition (IC50) in assay [1] and in assay [2] were 858 nM and 0.5 nM, respectively.
Turning to `COc1ccc(Cc2cn[nH]c2)nc1-c1cccc(F)c1`, the IC50 in assay [3] is 995 nM; in assay [5] it was 23.8 nM. For the same compound, the Ratio IC50 in assay [4] came to 42.
For `COc1ccc(Oc2cn[nH]c2)nc1-c1cccc(C(F)(F)F)c1`, the concentration for half-maximal inhibition (IC50) is 3240 nM in assay [3] and 3540 nM in assay [5]. Also, in assay [4], the Ratio IC50 is 0.92.
Taken in the same sequence, the figures for `COc1cccc(-c2nc(Cc3cccnc3)ccc2OC(F)F)c1` were 764 nM, 12.3 nM and 62.
Taken in the same sequence, the figures for `COc1cccc(-c2nc(Cc3ccncc3)ccc2OC(F)F)c1` were 621 nM, 3.9 nM and 159.
`COc1cccc(-c2nc(Cn3cnnn3)ccc2OC(F)F)c1`: the IC50 in assay [3] was 646 nM; in assay [5], 23 nM. The Ratio IC50 in assay [4] was 28.
For `COc1cccc(-c2nc(Cc3cn[nH]c3)ccc2OC)c1`, the 50% inhibitory concentration (IC50) in assay [3] was 2130 nM; in assay [5], 13 nM. Moreover, the Ratio IC50 in assay [4] is 165. Further, the logIC50 in assay [5] was 1.11 log(nM).
As to `COc1cccc(-c2nc(Cc3cn[nH]c3)ccc2OC(F)F)c1`, the half-maximal inhibitory concentration (IC50) in assay [3] was determined as 521 nM; in assay [5], 2.7 nM. Further, the Ratio IC50 in assay [4] came out at 193.
Regarding `COc1cccc(-c2nc(Cc3cnn(C)c3)ccc2OC(F)F)c1`, the IC50 turned out to be 853 nM in assay [3] and 3.5 nM in assay [5]. Moreover, in assay [4], the Ratio IC50 turned out to be 244.
